Experimental findings from ChEMBL document CHEMBL1134670, “Synthesis and cytotoxicity on sensitive and doxorubicin-resistant cell lines of new pyrrolo[2,1-c][1,4]benzodiazepines related to anthramycin” (J Med Chem, 2001) are described below.

Assay [1] is filed under the species Homo sapiens. Briefly: In vitro cytotoxicity expressed as conc. that inhibits 50% of KB (human) cell proliferation. The format is functional. A digest of the protocol: (§1)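 KB and VERO monolayers in medium 199 with 10% newborn calf serum, 12 × 10^4 cells seeded per well. Serial dilutions from a DMSO or water stock were added at seeding, with final DMSO below 1%. Cultures were held 48 h at 37 °C in 5% CO2. Viability was then measured after 18 h in neutral red medium, SDS lysis and dye absorbance at 540 nm.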

Assay [2] has as its system HCT-15. Briefly: In vitro cytotoxicity expressed as concentration that inhibits 50% of HCT 15 (colon) resistant variant cell proliferation. The format is functional, cell-based. Conditions: Homo sapiens. In short, it runs like this: (§2)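 Cells were kept at 37 °C in sealed dishes of MEM with 10% heat-inactivated FCS plus glutamine, penicillin, streptomycin and gentamycin. […] Cells were plated at 10 000 cells/mL for 24 h, then given nine concentrations from 10^-5 to 10^-9 M. Growth was read by MTT colorimetric assay.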

Assay [3] can be described thus: In vitro cytotoxicity expressed as concentration that inhibits 50% of U373 (glioblastoma) resistant variant cell proliferation. The format is functional, cell-based, U-373MG ATCC. Conditions: Homo sapiens, U373 MG. A digest of the protocol:
as §2

The test system of assay [4] is HCT-15. In words: In vitro cytotoxicity expressed as concentration that inhibits 50% of HCT 15 (colon) sensitive variant cell proliferation. The format is functional, cell-based. To be noted: Homo sapiens. A digest of the protocol:
as §2

Assay [5] relates to K562. In words: In vitro cytotoxicity expressed as concentration that inhibits 50% of K562S (sensitive clone)cell proliferation. Format: functional, cell-based. To be noted: Homo sapiens.
Assay [6] is described as follows: (§3) In vitro cytotoxicity expressed as concentration that inhibits 50% of J82 (bladder) resistant variant cell proliferation. The format is functional. To be noted: Homo sapiens. In short, it runs like this: as §2
Assay [7] has as its system U373 MG. In words: In vitro cytotoxicity expressed as concentration that inhibits 50% of U373 (glioblastoma) sensitive variant cell proliferation. Format: functional, cell-based, U-373MG ATCC. Conditions: Homo sapiens. A digest of the protocol:
as §2

The test system of assay [8] is Vero. Briefly: In vitro cytotoxicity expressed as conc. that inhibits 50% of VERO(monkey kidney) cell proliferation. Format: functional, cell-based. Conditions: Chlorocebus sabaeus. A digest of the protocol:
as §1

Assay [9] concerns K562. In words: In vitro cytotoxicity expressed as concentration that inhibits 50% of K562R (resistant clone) cell proliferation. The format is functional, cell-based. Conditions: Homo sapiens.
Assay [10] relates to LoVo. Briefly: In vitro cytotoxicity expressed as concentration that inhibits 50% of LoVo (colon) resistant cell proliferation. The format is functional, cell-based. Conditions: Homo sapiens. In short, it runs like this: as §2
In assay [11] the test system is T-24. Briefly: In vitro cytotoxicity expressed as concentration that inhibits 50% of T24 (bladder) sensitive variant cell proliferation. Format: functional, cell-based. To be noted: Homo sapiens. A digest of the protocol: as §2
Assay [12] has as its system U-87 MG. Briefly: In vitro cytotoxicity expressed as concentration that inhibits 50% of U87 (glioblastoma) resistant variant cell proliferation. Format: functional, cell-based, U-87MG ATCC. To be noted: Homo sapiens. A digest of the protocol:
as §2

Assay [13] has as its system T-24. Briefly: In vitro cytotoxicity expressed as concentration that inhibits 50% of T24 (bladder) resistant variant cell proliferation. To be noted: Homo sapiens. The format is functional, cell-based. A digest of the protocol:
as §2

The test system of assay [14] is HCT-116. In words: In vitro cytotoxicity expressed as concentration that inhibits 50% of HCT(human colon carcinoma)116 cell proliferation. The format is functional, cell-based.
For assay [15], the system named is U-87 MG. In words: In vitro cytotoxicity expressed as concentration that inhibits 50% of U87 (glioblastoma) sensitive variant cell proliferation. The format is functional, cell-based, U-87MG ATCC. Conditions: Homo sapiens. A digest of the protocol:
as §2

The nature of assay [16]: as §3. To be noted: Homo sapiens. Format: functional. A digest of the protocol:
as §2
This is another data set of the same source.

Assay [17] relates to LoVo. In words: In vitro cytotoxicity expressed as concentration that inhibits 50% of LoVo (colon) sensitive variant cell proliferation. Format: functional, cell-based. To be noted: Homo sapiens. In short, it runs like this: as §2
The test system of assay [18] is K562. In words: In vitro cytotoxicity expressed as concentration that inhibit 50% of K562R (resistant clone) cell proliferation. Format: functional, cell-based. Conditions: Homo sapiens.
The nature of assay [19]: In vitro cytotoxicity expressed as concentration that inhibits 50% of J82 (bladder) sensitive variant cell proliferation. Format: functional. To be noted: Homo sapiens. A digest of the protocol:
as §2

For the compound `CO[C@H]1Nc2cc3c(cc2C(=O)N2C=C(/C=C/C(=O)N(C)C)C[C@@H]12)OCO3`, the IC50 (as a rule, the concentration at which inhibition is half-maximal) in assay [1] was 5 nM; in [2] it was 7 nM; in assay [3] it was 37 nM; in assay [4], 8 nM; in assay [5], 50 nM; in [6], 10 nM. For the same compound, the IC50 stood at 30 nM in [7]; 20 nM in assay [8]; 30 nM in assay [9]; 9 nM in assay [10]; 10 nM in [11]; 38 nM in assay [12]. Further, the IC50 was 10 nM in [13]; 20 nM in assay [14]; 40 nM in [15]; 10 nM in assay [16]; 9 nM in [17].
For the compound `CO[C@H]1Nc2ccccc2C(=O)N2C=C(/C=C/C(=O)N(C)C)C[C@@H]12`, the IC50 is 86 nM in assay [1]; 85 nM in [5]; 75 nM in [8]; 120 nM in [18]; 50 nM in [14].
With `COc1cccc2c1C(=O)c1c(O)c3c(c(O)c1C2=O)C[C@@](O)(C(=O)CO)C[C@@H]3O[C@H]1C[C@H](N)[C@H](O)[C@H](C)O1` [DOXORUBICIN], the IC50 in [1] came out at 100 nM; in [2], 80 nM; in assay [3] it was 130 nM; in [4], 50 nM; in assay [5], 50 nM; in assay [7] it was 10 nM. Further, the IC50 came out at 5000 nM in assay [8]; 7000 nM in assay [9]; 80 nM in assay [10]; 30 nM in assay [19]; 20 nM in [11]; 140 nM in assay [12]. Moreover, the IC50 in assay [13] is over 10000 nM; in assay [15], 60 nM; in assay [16] it was over 10000 nM; in assay [17], 8 nM.
In assay [1], `CO[C@@]12[C@H](COC(N)=O)C3=C(C(=O)C(C)=C(N)C3=O)N1C[C@@H]1N[C@@H]12` [MITOMYCIN] displayed an IC50 of 500 nM.
For the compound `CN(C)C(=O)/C=C/C1=CN2C(=O)c3cc4c(cc3NC(S(=O)(=O)O)[C@@H]2C1)OCO4` (some centres not stated) [SODIUM BISULFITE ADDUCT], the IC50 amounted to 50 nM in assay [1], 50 nM in assay [8] and 25 nM in assay [14].
